Sampled rows, rich in hits. Any-hit rate of the full collection: about 5.1%.
NF-kB expr up: raises NF-kB expression in human neuronal cells | NF-kB reporter expression; stronger effect = higher value | fold change at 12.5 µM | 190,000 tested, 1.6% active; in the data active = fold change above about 3.3
STAT1 inh: reduces IFN-gamma driven STAT1 reporter signal | NIH 3T3 STAT1-luciferase reporter, luminescence | inhibition, % at 5.5 µM | 200,000 tested, 0.35% active | AID 920;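 active = inhibition above a set limit, the mean inhibition across all tested compounds plus 3 SD, cut at about 34% in these data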;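 note: 0% = IFN-gamma with DMSO and 100% = IFN-gamma with 300 µM nifuroxazide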
STAT1 activator: activators of IFN-gamma induced STAT1 signaling | NIH 3T3 STAT1-luciferase reporter, luminescence; 100% = IFN-gamma alone, no compound | activation (% of control), % at 5.5 µM | 200,000 tested, 2.6% active;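 active = activation above the screen-wide mean activation plus 3 SD, cut at about 130% in these data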;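 note: raw ratio to IFN-gamma control signal so 100% means no change and 0% no light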
STAT3 inh-1: reduces IL-6 driven STAT3 reporter signal; U3A cells, IL-6 STAT3-luciferase reporter, luminescence; host cell line lacks STAT1; inhibition, % at 5.5 µM; 190,000 tested, 0.89% active;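 active = inhibition above the mean inhibition across all screened compounds plus 3 SD, cut at about 44% in these data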;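 note: 0% = DMSO only wells and 100% = 100 µM nifuroxazide control wells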
STAT3 act: activators of IL-6 induced STAT3 signaling; U3A cells, IL-6 STAT3-luciferase reporter, luminescence; 100% = signal with IL-6 EC80 alone; activation (% of control), % at 5.6 µM; 190,000 tested, 0.91% active;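 active = activation above the screen-wide mean of compound activation plus 3 SD, cut at about 130% in these data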;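 note: 0% = background luminescence of wells with medium and substrate only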
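System – human U3A cells carrying STAT3-luciferase construct · Probe or stimulus – Interleukin-6, 33 ng/mL · Schedule – compound 1 h, then IL-6 6 h at 37 °C · Signal – luminescence from STAT3-driven luciferase reporter · Evaluation – percent of IL-6-only median luminescence · Benchmarks – IL-6-only high control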
APP 5'UTR act: APP 5'UTR luciferase reporter activation; 190,000 tested, 1% active; activation, % at 2 µM; SH-SY5Y APP 5'UTR luciferase reporter, luminescence; zero percent = DMSO vehicle wells; AID 1276;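 active = activation above a set limit, based on mean plus 3 SD of controls, cut at about 140% in these data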
STAT3 inh-2: STAT3 inhibition, confirmation assay; shares compounds with STAT3 inh-1; U3A cells, IL-6 STAT3 luciferase reporter, luminescence; cell line lacks STAT1; inhibition, % at 5.7 µM; 1,200 tested, 45% active; AID 1265;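 active = inhibition above the hit cutoff computed for the primary STAT3 screen, cut at about 44% in these data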;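 note: 0% = IL-6 plus DMSO and 100% = IL-6 plus nifuroxazide control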
NFkB inh 2: NF-kappaB inhibition in STAT3 inhibitor counter-screen | 1,200 tested, 36% active | HEK293T NF-kB luciferase reporter, TNF-alpha induced | inhibition, % at 5.7 µM | shares compounds with STAT3 inh-1;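 active = inhibition above the mean of solvent-only control wells plus 3 SD, cutoff set per campaign, cut at about 13% in these data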;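 note: 0% = TNF-alpha with DMSO and 100% = TNF-alpha with MG high control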
STAT1 inh 2: STAT1 inhibition in STAT3 inhibitor counter-screen; shares compounds with STAT3 inh-1; NIH 3T3 STAT1-luciferase reporter, IFN-gamma induced, luminescence; inhibition, % at 5.7 µM; 1,200 tested, 27% active;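 active = inhibition above the mean plus 3 SD of solvent-only control wells, limit set per screening run, cut at about 16% in these data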;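 note: 0% = DMSO with IFN-gamma and 100% = nifuroxazide control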
* hit, by the source's call.

For Cc1cc(N2CCOCC2)n2ncc(-c3ccccc3)c2n1 the results were NF-kB expr up 0.81, STAT1 inh 32, STAT1 activator 71, STAT3 inh-1 66*, STAT3 act 47, APP 5'UTR act 142*, STAT3 inh-2 23, NFkB inh 2 5 and STAT1 inh 2 -79.
O=C(Nc1nc(-c2ccc(S(=O)(=O)N3CCCC3)cc2)cs1)c1cccs1 was read as NF-kB expr up 0.3, STAT1 inh 17, STAT1 activator 85, STAT3 inh-1 47*, STAT3 act 63, STAT3 inh-2 41, NFkB inh 2 12 and STAT1 inh 2 17*.
Cc1ccnc(NC(=O)Nc2cccc(F)c2)c1 was read as NF-kB expr up 8.6*, STAT1 inh -41, STAT1 activator 138*, STAT3 inh-1 46*, STAT3 act 62, APP 5'UTR act 198*, STAT3 inh-2 -7, NFkB inh 2 -28 and STAT1 inh 2 -130.
`COc1ccc(Br)cc1/C(C)=N/NC1=NCCN1` gave NF-kB expr up 0.83, STAT1 inh 18, STAT1 activator 84, STAT3 inh-1 54*, STAT3 act 54, APP 5'UTR act -13, STAT3 inh-2 47*, NFkB inh 2 13 and STAT1 inh 2 12.
Screening O=C(Nc1ccc(SC(F)(F)F)cc1)c1ccccn1 returned NF-kB expr up 1.2, STAT1 inh 24, STAT1 activator 76, STAT3 inh-1 62*, STAT3 act 52, APP 5'UTR act 150*, STAT3 inh-2 24, NFkB inh 2 -21 and STAT1 inh 2 -119.
For CCCn1nnc(NC(=O)c2ccccc2Cl)n1 the results were NF-kB expr up 1.7, STAT1 inh -11, STAT1 activator 110, STAT3 inh-1 0, STAT3 act 103 and APP 5'UTR act 12.
For CCC(OC(=O)c1cccs1)C(=O)NCc1ccc(C)cc1 (stereo unspecified) the results were NF-kB expr up 1.2, STAT1 inh 10, STAT1 activator 89, STAT3 inh-1 12, STAT3 act 92 and APP 5'UTR act 8.
Screening Cc1nnc(NC(=O)c2sc3ccccc3c2Cl)s1 returned NF-kB expr up 3.3*, STAT1 inh 24, STAT1 activator 78, STAT3 inh-1 66*, STAT3 act 45, APP 5'UTR act 65, STAT3 inh-2 45*, NFkB inh 2 13* and STAT1 inh 2 19*.
`Cc1ccc2nc(-c3ccc(NC(=O)COC(=O)c4ccco4)cc3)sc2c1` gave NF-kB expr up 4.3*, STAT1 inh -45, STAT1 activator 141*, STAT3 inh-1 50*, STAT3 act 56, APP 5'UTR act 148*, STAT3 inh-2 28, NFkB inh 2 -20 and STAT1 inh 2 -64.
`CCOC(=O)c1sc2nc(CC(=O)OC)nc(NCc3ccc(Cl)cc3)c2c1C` gave NF-kB expr up 0.87, STAT1 inh 6, STAT1 activator 95, STAT3 inh-1 44*, STAT3 act 66, APP 5'UTR act 5, STAT3 inh-2 50*, NFkB inh 2 12 and STAT1 inh 2 14.
Cc1ccc2c(C)nc(Nc3nc(CSc4nc5ccccc5[nH]4)cc(=O)[nH]3)nc2c1 was read as NF-kB expr up 0.39, STAT1 inh 7, STAT1 activator 94, STAT3 inh-1 53*, STAT3 act 63, APP 5'UTR act 4, STAT3 inh-2 45*, NFkB inh 2 1 and STAT1 inh 2 2.
CCc1ccc(/C=N/NC(=O)c2cc(-c3ccccc3OC)nc3ccccc23)s1 was read as NF-kB expr up 0.6, STAT1 inh 1, STAT1 activator 99, STAT3 inh-1 -29 and STAT3 act 122.
Screening COc1ccc(NS(=O)(=O)c2cccc(NC(=O)c3ccc(S(=O)(=O)N4CCCCCC4)cc3)c2)cc1 returned NF-kB expr up 0.51, STAT1 inh 20, STAT1 activator 82, STAT3 inh-1 61*, STAT3 act 49, APP 5'UTR act -22, STAT3 inh-2 69*, NFkB inh 2 23* and STAT1 inh 2 25*.
CCOC(=O)c1cnc(SCc2ccc(C(C)(C)C)cc2)nc1N was read as NF-kB expr up 1.4, STAT1 inh -1, STAT1 activator 101, STAT3 inh-1 5, STAT3 act 97 and APP 5'UTR act 20.
For Cc1ccc2occ(/C=C/C(=O)c3ccccc3O)c(=O)c2c1 the results were NF-kB expr up 2.3, STAT1 inh -1, STAT1 activator 101, STAT3 inh-1 -3, STAT3 act 108 and APP 5'UTR act 10.
For CCc1c(C)nc2ncnn2c1NCCc1ccc(OC)cc1 the results were NF-kB expr up 0.92, STAT1 inh 20, STAT1 activator 81, STAT3 inh-1 66*, STAT3 act 44, APP 5'UTR act -20, STAT3 inh-2 65*, NFkB inh 2 28* and STAT1 inh 2 26*.
c1ccc(CCn2nnnc2CN2CCCc3ccccc32)cc1 was read as NF-kB expr up 1.6, STAT1 inh -4, STAT1 activator 103, STAT3 inh-1 -35, STAT3 act 128 and APP 5'UTR act 34.
`Cc1c(C(C)C)c(=O)n(-c2ccc(S(=O)(=O)NCc3ccccc3)cc2)n1C` gave NF-kB expr up 0.82, STAT1 inh 28, STAT1 activator 74, STAT3 inh-1 81*, STAT3 act 32, APP 5'UTR act -8, STAT3 inh-2 80*, NFkB inh 2 30* and STAT1 inh 2 21*.
Cc1nc(NC(=O)c2ccccc2)sc1-c1csc(Nc2ccc(Cl)cc2)n1 was read as NF-kB expr up 1.2, STAT1 inh -10, STAT1 activator 109, STAT3 inh-1 28, STAT3 act 86 and APP 5'UTR act 2.
For CCCCc1ccc(NC(=S)N2CCC(O)CC2)cc1 the results were NF-kB expr up 1.4, STAT1 inh -7, STAT1 activator 105, STAT3 inh-1 -3, STAT3 act 104 and APP 5'UTR act 1.
COC(=O)c1ccc(NC(=O)CCN2CCN(CCC(=O)Nc3ccc(C(=O)OC)cc3)CC2)cc1 was read as NF-kB expr up 0.97, STAT1 inh 0, STAT1 activator 104, STAT3 inh-1 49*, STAT3 act 61, APP 5'UTR act 4, STAT3 inh-2 38, NFkB inh 2 8 and STAT1 inh 2 4.

Source: PubChem
